Reference: ChEMBL document CHEMBL2176902, “Identification of small-molecule enhancers of arginine methylation catalyzed by coactivator-associated arginine methyltransferase 1” (J Med Chem, 2012)
Calls of active or inactive are those of the source. No cut-off for these calls is given here.

Assays:
[1] = molecular target: Protein arginine N-methyltransferase 1 (Homo sapiens) (UniProt Q99873); assay: Inhibition of human recombinant GST-PRMT1 expressed Escherichia coli BL21 using Npl3p substrate as substrate and [3H]-SAM at 50 uM after 90 mins by scintillation counting
Method in brief: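 Human recombinant PRMT1 was incubated with Npl3p substrate and [³H]SAM (0.42 μM) in PBS pH 7.4 with compound at 50 μM for 90 min at 30 °C. Percent inhibition was determined.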

[2] = molecular target: T1, Histone-arginine methyltransferase CARM1 (Homo sapiens) (UniProt Q86X55); assay: Activation of recombinant CARM1 using PABP1 as substrate and [3H]-SAM at 50 uM after 90 mins by scintillation counting
T1 sequence (whole entry): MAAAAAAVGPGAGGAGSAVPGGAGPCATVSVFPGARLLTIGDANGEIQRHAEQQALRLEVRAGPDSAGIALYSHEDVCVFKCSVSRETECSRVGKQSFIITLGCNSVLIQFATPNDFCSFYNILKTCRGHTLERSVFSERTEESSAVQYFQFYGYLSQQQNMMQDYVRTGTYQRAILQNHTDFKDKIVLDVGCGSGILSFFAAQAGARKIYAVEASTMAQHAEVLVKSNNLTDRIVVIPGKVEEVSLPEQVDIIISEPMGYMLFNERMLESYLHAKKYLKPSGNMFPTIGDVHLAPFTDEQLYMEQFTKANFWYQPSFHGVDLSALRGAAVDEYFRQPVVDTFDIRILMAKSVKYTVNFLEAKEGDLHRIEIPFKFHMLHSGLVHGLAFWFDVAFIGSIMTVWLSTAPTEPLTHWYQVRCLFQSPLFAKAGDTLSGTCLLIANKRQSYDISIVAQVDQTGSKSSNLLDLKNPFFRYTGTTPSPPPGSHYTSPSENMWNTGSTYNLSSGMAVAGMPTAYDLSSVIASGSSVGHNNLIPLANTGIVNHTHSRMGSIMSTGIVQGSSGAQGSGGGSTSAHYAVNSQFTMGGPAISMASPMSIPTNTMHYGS
Method in brief: (§1)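 Recombinant CARM1 (0.2 μg) was incubated with PABP1 substrate and [³H]SAM (0.42 μM) in PBS pH 7.4 for 90 min at 30 °C. Compound was tested at 50 μM, or at 3–100 μM for concentration series. Bands were Ponceau-stained, excised and counted by liquid scintillation. Activity is given as % of DMSO control; no-SAM reactions served as negative control; at least two experiments.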

[3] = molecular target: T1, Histone-arginine methyltransferase CARM1 (Homo sapiens); assay: Activation of recombinant CARM1 using histone H3 as substrate and [3H]-SAM at 50 uM after 90 mins by scintillation counting
Method in brief: (§2)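 Recombinant CARM1 (0.2 μg) was incubated with histone H3 (1.1 μM) and [³H]SAM (0.42 μM) in PBS pH 7.4 with compound (50 μM) for 90 min at 30 °C. Methylation was measured by scintillation counting. Activity is expressed as % relative to DMSO, as the mean of at least two separate experiments.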

[4] = molecular target: T1, Histone-arginine methyltransferase CARM1 (Homo sapiens); assay: Activation of recombinant CARM1 expressed in HEK293 cells co-expressing 3XFLAG-tagged PABP1 assessed as arginine methylation of PABP1 at 50 uM after 24 hrs; type: cell-based
Method in brief: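 Flp-In T-Rex HEK293 cells stably carrying Tet-inducible 3XFLAG-PABP1 were kept in DMEM/10% FBS with blasticidin and hygromycin. They were plated at 1 × 10⁵ cells/mL and the medium was changed after 12 h. Cells then got compound with or without tetracycline (1 μg/mL) for 24 h. RIPA lysates were immunoblotted with anti-methyl-PABP1 and anti-FLAG. Band densities were compared to DMSO control.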

[5] = molecular target: T2, Histone-lysine N-methyltransferase SETD7 (Homo sapiens) (UniProt Q8WTS6); assay: Inhibition of recombinant SET7 using histone H3 as substrate at 50 uM and [3H]-SAM after 90 mins by scintillation counting
T2 sequence (whole entry): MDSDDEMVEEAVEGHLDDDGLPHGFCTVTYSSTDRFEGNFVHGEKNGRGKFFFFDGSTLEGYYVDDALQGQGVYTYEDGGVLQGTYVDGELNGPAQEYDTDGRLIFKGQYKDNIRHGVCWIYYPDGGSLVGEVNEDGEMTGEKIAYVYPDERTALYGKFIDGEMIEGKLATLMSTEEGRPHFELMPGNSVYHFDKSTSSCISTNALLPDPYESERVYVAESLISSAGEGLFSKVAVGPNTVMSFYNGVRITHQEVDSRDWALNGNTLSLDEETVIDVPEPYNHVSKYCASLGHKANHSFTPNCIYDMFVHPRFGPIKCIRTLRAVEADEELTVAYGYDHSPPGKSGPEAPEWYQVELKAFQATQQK

[6] = molecular target: Protein arginine N-methyltransferase 6 (Homo sapiens) (UniProt Q96LA8); assay: Inhibition of recombinant PRMT6 using histone H3 as substrate at 50 uM and [3H]-SAM after 90 mins by scintillation counting
[7] = molecular target: T1, Histone-arginine methyltransferase CARM1 (Homo sapiens); assay: Inhibition of recombinant CARM1 using histone H3 as substrate at 50 uM and [3H]-SAM after 90 mins by scintillation counting
Method in brief: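 Recombinant CARM1 (0.2 μg) incubated with histone H3 substrate (0.5 μg; H3 1.1 μM) and [3H]SAM (0.42 μM) in PBS pH 7.4 with 50 μM compound, 90 min, 30 °C. Bands Ponceau-stained, excised, scintillation counted; activity expressed as percent of DMSO control. Means of at least two separate experiments, SD in percentage points.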

[8] = molecular target: Protein arginine N-methyltransferase 3 (Homo sapiens) (UniProt O60678); assay: Inhibition of recombinant PRMT3 using glycine- and arginine-rich motif as substrate at 50 uM and [3H]-SAM after 90 mins by scintillation counting
Method in brief: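 Recombinant PRMT3 was incubated with GAR-motif substrate and [³H]SAM (0.42 μM) in PBS pH 7.4 with compound at 50 μM for 90 min at 30 °C.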

[9] = molecular target: T1, Histone-arginine methyltransferase CARM1 (Homo sapiens); assay: Activation of recombinant CARM1 using histone H3 as substrate and [3H]-SAM after 90 mins by scintillation counting; method in brief: as §2
[10] = molecular target: T1, Histone-arginine methyltransferase CARM1 (Homo sapiens); assay: Activation of recombinant CARM1 using PABP1 as substrate and [3H]-SAM after 90 mins by scintillation counting; method in brief: as §1

Protein arginine N-methyltransferase 1 (Homo sapiens), sequence (Q99873 whole entry, looked up): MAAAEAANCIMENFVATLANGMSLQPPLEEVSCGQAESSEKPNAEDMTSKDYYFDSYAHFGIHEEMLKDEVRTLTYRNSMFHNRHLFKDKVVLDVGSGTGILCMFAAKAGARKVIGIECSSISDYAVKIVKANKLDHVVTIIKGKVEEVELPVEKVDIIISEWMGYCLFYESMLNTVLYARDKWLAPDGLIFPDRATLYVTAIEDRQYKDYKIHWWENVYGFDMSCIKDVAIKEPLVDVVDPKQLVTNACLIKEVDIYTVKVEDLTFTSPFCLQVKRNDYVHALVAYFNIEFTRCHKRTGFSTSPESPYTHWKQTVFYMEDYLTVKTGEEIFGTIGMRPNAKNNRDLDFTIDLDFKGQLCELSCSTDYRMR
Protein arginine N-methyltransferase 3 (Homo sapiens), sequence (O60678 2-531 limits assumed): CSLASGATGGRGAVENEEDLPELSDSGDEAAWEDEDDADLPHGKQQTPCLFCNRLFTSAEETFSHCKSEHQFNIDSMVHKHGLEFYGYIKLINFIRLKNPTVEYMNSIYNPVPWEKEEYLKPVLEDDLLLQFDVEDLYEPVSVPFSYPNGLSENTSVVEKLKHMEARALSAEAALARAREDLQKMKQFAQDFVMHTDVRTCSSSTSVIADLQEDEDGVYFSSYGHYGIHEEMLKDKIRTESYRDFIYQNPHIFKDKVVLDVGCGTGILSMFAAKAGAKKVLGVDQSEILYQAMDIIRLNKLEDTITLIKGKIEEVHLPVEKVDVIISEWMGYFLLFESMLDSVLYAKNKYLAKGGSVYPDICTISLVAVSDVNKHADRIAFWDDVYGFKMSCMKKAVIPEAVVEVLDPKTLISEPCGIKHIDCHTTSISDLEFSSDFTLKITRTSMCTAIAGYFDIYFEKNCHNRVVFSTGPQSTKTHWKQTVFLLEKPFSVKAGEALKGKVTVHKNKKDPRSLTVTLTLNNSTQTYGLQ
Protein arginine N-methyltransferase 6 (Homo sapiens), sequence (Q96LA8 whole entry, looked up): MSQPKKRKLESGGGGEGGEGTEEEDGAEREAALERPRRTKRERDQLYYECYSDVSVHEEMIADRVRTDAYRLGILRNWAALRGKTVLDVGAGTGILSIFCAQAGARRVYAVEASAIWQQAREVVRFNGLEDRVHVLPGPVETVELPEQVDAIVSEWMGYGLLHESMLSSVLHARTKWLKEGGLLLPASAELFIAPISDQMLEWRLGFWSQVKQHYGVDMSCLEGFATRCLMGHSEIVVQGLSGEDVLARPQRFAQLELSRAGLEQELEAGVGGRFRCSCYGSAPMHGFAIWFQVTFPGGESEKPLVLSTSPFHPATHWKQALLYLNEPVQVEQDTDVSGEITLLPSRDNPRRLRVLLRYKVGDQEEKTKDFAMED

Structure (SMILES)	inhibition [1]	Activity [2] [%]	Activity [3] [%]	also measured
O=C(CNC(=O)Nc1ccc([N+](=O)[O-])cc1)Nc1ccc2[nH]c(C(=O)O)cc2c1	inactive	85.3	142	–
CN(C)c1ccc(NC(=O)NCC(=O)Nc2ccc3[nH]cc(C(=O)O)c3c2)cc1	inactive	–	–	–
COC(=O)c1c[nH]c2ccc(NC(=O)CNC(=O)Nc3ccc(C#N)cc3)cc12	inactive	38.8	135	–
COc1ccc(NC(=O)NCC(=O)Nc2ccc3[nH]cc(C(=O)O)c3c2)cc1	inactive	–	–	–
CCOC(=O)c1cc2cc(NC(=O)CNC(=O)Nc3ccc(C)cc3)ccc2[nH]1	inactive	382	127	Activity [4]: Active
CN(C)c1ccc(NC(=O)NCC(=O)Nc2ccc3[nH]c(C(=O)O)cc3c2)cc1	inactive	135	48.3	–
CCOC(=O)c1cc2cc(NC(=O)CNC(=O)Nc3ccc(C#N)cc3)ccc2[nH]1	inactive	358	115	Activity [4]: Active
Cc1ccc(NC(=O)NCC(=O)Nc2ccc3[nH]cc(C(=O)O)c3c2)cc1	inactive	–	–	–
Cc1ccc(NC(=O)NCC(=O)Nc2ccc3[nH]c(C(=O)O)cc3c2)cc1	inactive	149	111	–
O=C(Nc1ccc2c(O)cc(S(=O)(=O)O)cc2c1)Nc1ccc2c(O)cc(S(=O)(=O)O)cc2c1	–	–	74	inhibition [5]: 34.3%; inhibition [6]: 40.7%; inhibition [7]: 74.8%; inhibition [8]: 101%
COC(=O)c1c[nH]c2ccc(NC(=O)CNC(=O)Nc3ccc(N(C)C)cc3)cc12	inactive	7.6	125	–
COC(=O)c1c[nH]c2ccc(NC(=O)CNC(=O)Nc3ccc(C)cc3)cc12	inactive	4.7	39.7	–
N#Cc1ccc(NC(=O)NCC(=O)Nc2ccc3[nH]cc(C(=O)O)c3c2)cc1	inactive	–	–	–
O=C(Nc1ccc2cc(C(=O)O)cc(O)c2c1)Nc1ccc2cc(C(=O)O)cc(O)c2c1	–	–	83.1	–
COC(=O)c1c[nH]c2ccc(NC(=O)CNC(=O)Nc3ccc([N+](=O)[O-])cc3)cc12	inactive	115	134	–
O=C(CNC(=O)Nc1ccccc1)Nc1ccc2[nH]c(C(=O)O)cc2c1	inactive	172	167	–
CCOC(=O)c1cc2cc(NC(=O)CNC(=O)Nc3ccccc3)ccc2[nH]1	inactive	10.5	134	–
COC(=O)c1c[nH]c2ccc(NC(=O)CNC(=O)Nc3ccccc3)cc12	inactive	26.5	74.7	–
CCOC(=O)c1cc2cc(NC(=O)CNC(=O)Nc3ccc(OC)cc3)ccc2[nH]1	inactive	74.7	183	–
COc1ccc(NC(=O)NCC(=O)Nc2ccc3[nH]c(C(=O)O)cc3c2)cc1	inactive	96.3	211	–
O=C(CNC(=O)Nc1ccc([N+](=O)[O-])cc1)Nc1ccc2[nH]cc(C(=O)O)c2c1	inactive	–	–	–
N#Cc1ccc(NC(=O)NCC(=O)Nc2ccc3[nH]c(C(=O)O)cc3c2)cc1	inactive	81.2	143	–
COC(=O)c1c[nH]c2ccc(NC(=O)CNC(=O)Nc3ccc(OC)cc3)cc12	inactive	28.2	62.7	–
CCOC(=O)c1cc2cc(NC(=O)CNC(=O)Nc3ccc(N(C)C)cc3)ccc2[nH]1	inactive	70.6	102	–
O=C(CNC(=O)Nc1ccccc1)Nc1ccc2[nH]cc(C(=O)O)c2c1	inactive	–	–	–
CCOC(=O)c1cc2cc(NC(=O)CNC(=O)Nc3ccc([N+](=O)[O-])cc3)ccc2[nH]1	inactive	299	176	Activity [9]: Dose-dependent effect; inhibition [5]: 10.2%; inhibition [6]: 19.3%; inhibition [8]: 54.7%; Activity [10]: Dose-dependent effect
